Source: ChEMBL document CHEMBL1156684, “Non-nucleoside HIV-1 reverse transcriptase inhibitors. Part 11: structural modulations of diaryltriazines with potent anti-HIV activity” (Eur J Med Chem, 2008)

Columns and labels:
[1] = test system: Human immunodeficiency virus 2; experiment: Antiviral activity against HIV2 ROD in human MT4 cells assessed as inhibition of viral replication by MTT assay; type: functional, organism-based; conditions: Human immunodeficiency virus 2, ROD
Summary of the method: (§1)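 MT-4 cells at 1 × 10⁵ cells/ml infected with HIV at multiplicity of infection 0.02 (virus stocks titrated in MT-4 cells as CCID₅₀), then plated immediately with serial compound dilutions (DMSO stocks at 50 mM or higher). Viable cells counted by MTT after 4 days at 37 °C. IC₅₀ is the concentration protecting 50% of cells from viral cytopathogenicity.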

[2] = test system: Human immunodeficiency virus 1; experiment: Antiviral activity against HIV 3B in human MT4 cells assessed as inhibition of viral replication by MTT assay; type: functional, organism-based; conditions: Human immunodeficiency virus 1, 3B; summary of the method: as §1
[3] = Cytotoxicity against human MT4 cells after 4 days by MTT assay; type: cell-based
Summary of the method: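 Uninfected MT-4 cells exposed to graded compound concentrations (DMSO stocks at 50 mM or higher) for 4 days at 37 °C. Viability read by MTT. CC₅₀ is the concentration reducing MT-4 cell viability by 50%.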

[4] = Selectivity index, ratio of CC50 for human MT4 cells to IC50 for HIV1 3B; type: functional
Summary of the method: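 Ratio CC₅₀/IC₅₀. CC₅₀ is from MTT viability of MT-4 cells and IC₅₀ from MTT protection of HIV-infected MT-4 cells (MOI 0.02), both after 4 days at 37 °C.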

## CNc1nc(Nc2ccc(C#N)cc2)nc(Oc2ccc3cc(Br)ccc3c2Br)n1
[1]
  IC50: > 91.9 µM
[2]
  IC50: 0.0184 µM
[3]
  CC50 at 96 h: 92.8 µM
[4]
  Ratio CC50/IC50: 5018

## N#Cc1ccc(Nc2nc(N)nc(Oc3ccc(Cl)c4ccccc34)n2)cc1
[1]
  IC50: ≥ 12.6 µM
[2]
  IC50: 0.062 µM
[3]
  CC50 at 96 h: 237 µM
[4]
  Ratio CC50/IC50: 3775

## CNc1nc(Nc2ccc(C#N)cc2)nc(Oc2ccc3cc(Br)ccc3c2)n1
[1]
  IC50: > 194 µM
[2]
  IC50: 0.284 µM
[3]
  CC50 at 96 h: 194 µM
[4]
  Ratio CC50/IC50: 685

## CC(C)Nc1nc(Nc2ccc(C#N)cc2)nc(Oc2ccc3ccccc3c2Br)n1
[1]
  IC50: > 41.5 µM
[2]
  IC50: 1.06 µM
[3]
  CC50 at 96 h: 41.5 µM
[4]
  Ratio CC50/IC50: 39

## CCCNc1nc(Nc2ccc(C#N)cc2)nc(Oc2ccc(Cl)c3ccccc23)n1
[1]
  IC50: 45.6 µM
[2]
  IC50: 1.63 µM
[3]
  CC50 at 96 h: 182 µM
[4]
  Ratio CC50/IC50: 111

## N#Cc1ccc(Nc2nc(N)nc(Oc3cccc4ccccc34)n2)cc1
[1]
  IC50: > 39.1 µM
[2]
  IC50: 0.107 µM
[3]
  CC50 at 96 h: 39.1 µM
[4]
  Ratio CC50/IC50: 364

## CNc1nc(Nc2ccc(C#N)cc2)nc(Oc2ccc3ccccc3c2)n1
[1]
  IC50: > 251 µM
[2]
  IC50: 0.26 µM
[3]
  CC50 at 96 h: 250 µM
[4]
  Ratio CC50/IC50: 968

## CC(C)Nc1nc(Nc2ccc(C#N)cc2)nc(Oc2ccc3cc(Br)ccc3c2Br)n1
[1]
  IC50: 9.71 µM
[2]
  IC50: 0.693 µM
[3]
  CC50 at 96 h: ≥ 209 µM
[4]
  Ratio CC50/IC50: >302

## N#Cc1ccc(Nc2nc(N=[N+]=[N-])nc(Oc3ccc4ccccc4c3Cl)n2)cc1
[1]
  IC50: 6.17 µM
[2]
  IC50: 0.06 µM
[3]
  CC50 at 96 h: 256 µM
[4]
  Ratio CC50/IC50: 4270

## CCNc1nc(Nc2ccc(C#N)cc2)nc(Oc2ccc(Cl)c3ccccc23)n1
[1]
  IC50: > 208 µM
[2]
  IC50: 0.733 µM
[3]
  CC50 at 96 h: 208 µM
[4]
  Ratio CC50/IC50: 285

## Cc1ccnc2c1NC(=O)c1cccnc1N2C1CC1 [NEVIRAPINE]
[3]
  CC50 at 96 h: > 200 µM
[4]
  Ratio CC50/IC50: >800

## N#Cc1ccc(Nc2nc(N)nc(Oc3ccc4ccccc4c3Br)n2)cc1
[1]
  IC50: 20.2 µM
[2]
  IC50: 0.0094 µM
[3]
  CC50 at 96 h: 133 µM
[4]
  Ratio CC50/IC50: 14094

## CCCNc1nc(Nc2ccc(C#N)cc2)nc(Oc2cccc3ccccc23)n1
[1]
  IC50: > 73.2 µM
[2]
  IC50: 2.7 µM
[3]
  CC50 at 96 h: 29.5 µM
[4]
  Ratio CC50/IC50: 11

## CCCNc1nc(Nc2ccc(C#N)cc2)nc(Oc2ccc3ccccc3c2Cl)n1
[1]
  IC50: ≥ 43.6 µM
[2]
  IC50: 0.187 µM
[3]
  CC50 at 96 h: > 290 µM
[4]
  Ratio CC50/IC50: >1547

## N#Cc1ccc(Nc2nc(N)nc(Oc3ccc4ccccc4c3)n2)cc1
[1]
  IC50: ≥ 11.5 µM
[2]
  IC50: 0.09 µM
[3]
  CC50 at 96 h: 42.2 µM
[4]
  Ratio CC50/IC50: 471

## N#Cc1ccc(Nc2nc(N)nc(Oc3ccc4cc(Br)ccc4c3Br)n2)cc1
[1]
  IC50: 10.5 µM
[2]
  IC50: 0.0195 µM
[3]
  CC50 at 96 h: 244 µM
[4]
  Ratio CC50/IC50: 12475

## CNc1nc(Nc2ccc(C#N)cc2)nc(Oc2ccc3ccccc3c2Cl)n1
[1]
  IC50: > 171 µM
[2]
  IC50: 0.0118 µM
[3]
  CC50 at 96 h: 171 µM
[4]
  Ratio CC50/IC50: 14412

## CNc1nc(Nc2ccc(C#N)cc2)nc(Oc2ccc(Cl)c3ccccc23)n1
[1]
  IC50: > 197 µM
[2]
  IC50: 0.093 µM
[3]
  CC50 at 96 h: 197 µM
[4]
  Ratio CC50/IC50: 2111

## N#Cc1ccc(Nc2nc(N)nc(Oc3ccc4cc(Br)ccc4c3)n2)cc1
[1]
  IC50: 19.7 µM
[2]
  IC50: 0.0808 µM
[3]
  CC50 at 96 h: 243 µM
[4]
  Ratio CC50/IC50: 3019

## CNc1nc(Nc2ccc(C#N)cc2)nc(Oc2cccc3ccccc23)n1
[1]
  IC50: > 30.3 µM
[2]
  IC50: 0.186 µM
[3]
  CC50 at 96 h: 30.3 µM
[4]
  Ratio CC50/IC50: 163

## CCCNc1nc(Nc2ccc(C#N)cc2)nc(Oc2ccc3cc(Br)ccc3c2Br)n1
[1]
  IC50: 6.59 µM
[2]
  IC50: 0.256 µM
[3]
  CC50 at 96 h: 134 µM
[4]
  Ratio CC50/IC50: 524

## CCNc1nc(Nc2ccc(C#N)cc2)nc(Oc2ccc3cc(Br)ccc3c2Br)n1
[1]
  IC50: > 74.5 µM
[2]
  IC50: 0.156 µM
[3]
  CC50 at 96 h: 74.4 µM
[4]
  Ratio CC50/IC50: 477

## O=c1[nH]cnc2c1ncn2[C@H]1CC[C@@H](CO)O1 [DIDANOSINE]
[3]
  CC50 at 96 h: ≥ 529 µM
[4]
  Ratio CC50/IC50: >=98

## N#Cc1ccc(Nc2nc(N)nc(Oc3ccc4ccccc4c3Cl)n2)cc1
[1]
  IC50: ≥ 5.3 µM
[2]
  IC50: 0.0287 µM
[4]
  Ratio CC50/IC50: 2872

## CCCNc1nc(Nc2ccc(C#N)cc2)nc(Oc2ccc3ccccc3c2Br)n1
[1]
  IC50: ≥ 58.3 µM
[2]
  IC50: 0.203 µM
[3]
  CC50 at 96 h: > 263 µM
[4]
  Ratio CC50/IC50: >1294

## CNc1nc(Nc2ccc(C#N)cc2)nc(Oc2ccc3ccccc3c2Br)n1
[1]
  IC50: ≥ 28.2 µM
[2]
  IC50: 0.0093 µM
[3]
  CC50 at 96 h: 143 µM
[4]
  Ratio CC50/IC50: 15400

## CCNc1nc(Nc2ccc(C#N)cc2)nc(Oc2ccc3ccccc3c2Cl)n1
[1]
  IC50: 16 µM
[2]
  IC50: 0.114 µM
[3]
  CC50 at 96 h: 188 µM
[4]
  Ratio CC50/IC50: 1642
